Test results taken from ChEMBL document CHEMBL2034940, “Synthesis of N6-alkyl(aryl)-2-alkyl(aryl)thioadenosines as antiplatelet agents” (Eur J Med Chem, 2012).

How the values were obtained:
[1] = test system: Platelet; assay: Inhibition of ADP-induced platelet aggregation in human platelet rich plasma assessed as platelet aggregation at 300 uM incubated 1 min prior ADP induction measured after 3 mins by Born's method using aggregometry relative to control; format: functional; set-up: scale not given: the % may be the effect or the level left
Outline: (§1)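 Human citrated PRP from drug-free healthy donors, with PPP as the blank, in an aggregometer at 37 °C. Compound added at 300 µM final in DMSO (below 0.5%) for 1 min, then 10 µM ADP final. Maximum aggregation tracing height read over at least 3 min and compared with the DMSO vehicle control.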

[2] = test system: Platelet; assay: Inhibition of ADP-induced platelet aggregation in human platelet rich plasma at 300 uM incubated 1 min prior ADP induction measured after 3 mins by Born's method using aggregometer relative to control; format: functional; outline: as §1
[3] = test system: Platelet; assay: Inhibition of ADP-induced platelet aggregation in human platelet rich plasma incubated 1 min prior ADP induction measured after 3 mins by Born's method using aggregometer; format: functional, cell-free; details: for IC50: Homo sapiens, Platelet, Plasma
Outline: (§2)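 Citrated (3.8% sodium citrate, 1:9) venous blood from healthy donors free of aspirin/NSAIDs for at least 14 days. PRP prepared by centrifugation, with PPP as the baseline blank. Compound in DMSO (below 0.5% final) added to 500 µL PRP 1 min before 10 µM ADP (final), at 37 °C. Aggregation is the maximum tracing height over at least 3 min, expressed as % inhibition versus vehicle. IC50 comes from non-linear regression, mean ± S.E.M., n = 3.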

[4] = test system: Platelet; assay: Inhibition of arachidonic acid-induced platelet aggregation in human platelet rich plasma incubated 1 min prior arachidonic acid induction measured after 3 mins by Born's method using aggregometer; format: functional, cell-free; details: for IC50: Homo sapiens, Platelet, Plasma
Outline: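 Citrated PRP from healthy volunteers free of aspirin/NSAIDs for at least 14 days, with PPP as the baseline blank. Compound in DMSO (below 0.5% final) preincubated 1 min in 500 µL PRP at 37 °C, then 0.5 mM arachidonic acid (final) added. Maximum aggregation height over at least 3 min gives % inhibition versus vehicle. IC50 by non-linear regression, mean ± S.E.M. of 3 experiments.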

[5] = test system: Platelet; assay: Inhibition of ADP-induced platelet aggregation in human platelet rich plasma; format: functional, cell-free; outline: as §2

Structure (SMILES)	Activity [1] [%]	inhibition at 300 µM [2] [%]	inhibition (INH) [3] [%]	other results
OC[C@H]1O[C@@H](n2cnc3c(NCCc4ccccc4)nc(SCc4ccccc4)nc32)[C@H](O)[C@@H]1O	57	< 50	–	–
CCSc1nc(NCCc2ccc(OC)cc2)c2ncn([C@@H]3O[C@H](CO)[C@@H](O)[C@H]3O)c2n1	–	–	>50	IC50 [3]: 89 µM
CCCSc1nc(NCCc2ccc(OC)cc2)c2ncn([C@@H]3O[C@H](CO)[C@@H](O)[C@H]3O)c2n1	–	–	>50	–
CSc1nc(NCc2ccccc2)c2ncn([C@@H]3O[C@H](CO)[C@@H](O)[C@H]3O)c2n1	52	< 50	–	–
CCSc1nc(NC2CCCCC2)c2ncn([C@@H]3O[C@H](CO)[C@@H](O)[C@H]3O)c2n1	–	–	>50	–
CCSc1nc(NCc2ccc(C)cc2)c2ncn([C@@H]3O[C@H](CO)[C@@H](O)[C@H]3O)c2n1	88	< 50	–	–
CCCCSc1nc(NC2CCCCC2)c2ncn([C@@H]3O[C@H](CO)[C@@H](O)[C@H]3O)c2n1	–	–	>50	IC50 [3]: 83 µM
CCCSc1nc(NCCc2cccc(OC)c2)c2ncn([C@@H]3O[C@H](CO)[C@@H](O)[C@H]3O)c2n1	–	–	>50	IC50 [3]: 69 µM
CCCSc1nc(NC2CCCCC2)c2ncn([C@@H]3O[C@H](CO)[C@@H](O)[C@H]3O)c2n1	–	–	>50	–
CCCCSc1nc(NCCc2ccccc2)c2ncn([C@@H]3O[C@H](CO)[C@@H](O)[C@H]3O)c2n1	–	–	>50	IC50 [3]: 59 µM; inhibition (INH) [4]: < 50%
CCSc1nc(NCCc2cccc(OC)c2)c2ncn([C@@H]3O[C@H](CO)[C@@H](O)[C@H]3O)c2n1	–	–	>50	IC50 [3]: 38 µM; inhibition (INH) [4]: < 50%
CC(C)Sc1nc(NC2CCCCC2)c2ncn([C@@H]3O[C@H](CO)[C@@H](O)[C@H]3O)c2n1	–	–	>50	–
CSCCNc1nc(SCCC(F)(F)F)nc2c1ncn2[C@@H]1O[C@H](COP(=O)(O)OP(=O)(O)C(Cl)(Cl)P(=O)(O)O)[C@@H](O)[C@H]1O [CANGRELOR TETRASODIUM]	–	–	–	IC50 [5]: 0.0004 µM
CCCCCCNc1nc(SCC)nc2c1ncn2[C@@H]1O[C@H](CO)[C@@H](O)[C@H]1O	57	< 50	–	–
CCCCN(CCCC)c1nc(SCC)nc2c1ncn2[C@@H]1O[C@H](CO)[C@@H](O)[C@H]1O	77	< 50	–	–
OC[C@H]1O[C@@H](n2cnc3c(NCCc4ccccc4)nc(Sc4ccccc4)nc32)[C@H](O)[C@@H]1O	57	< 50	–	–
COc1ccc(CCNc2nc(SC)nc3c2ncn3[C@@H]2O[C@H](CO)[C@@H](O)[C@H]2O)cc1	–	–	>50	–

Structure (SMILES)	Activity [1] [%]	inhibition at 300 µM [2] [%]	inhibition (INH) [3] [%]	other results
CCSc1nc(NCc2ccccc2)c2ncn([C@@H]3O[C@H](CO)[C@@H](O)[C@H]3O)c2n1	–	–	>50	–
CSc1nc(NCCc2ccccc2)c2ncn([C@@H]3O[C@H](CO)[C@@H](O)[C@H]3O)c2n1	–	–	>50	IC50 [3]: 36 µM; inhibition (INH) [4]: >50%; IC50 [4]: 3 µM
CCCCCCNc1nc(SCCC)nc2c1ncn2[C@@H]1O[C@H](CO)[C@@H](O)[C@H]1O	–	–	>50	–
CCCCSc1nc(NCc2ccccc2)c2ncn([C@@H]3O[C@H](CO)[C@@H](O)[C@H]3O)c2n1	–	–	>50	–
COc1cccc(CCNc2nc(SC)nc3c2ncn3[C@@H]2O[C@H](CO)[C@@H](O)[C@H]2O)c1	71	< 50	–	–
CCCCSc1nc(NCCc2cccc(OC)c2)c2ncn([C@@H]3O[C@H](CO)[C@@H](O)[C@H]3O)c2n1	85	< 50	–	–
CCSc1nc(NCCc2ccccc2)c2ncn([C@@H]3O[C@H](CO)[C@@H](O)[C@H]3O)c2n1	–	–	>50	IC50 [3]: 29 µM; inhibition (INH) [4]: >50%; IC50 [4]: 30 µM
CCCSc1nc(NCc2ccc(OC)cc2)c2ncn([C@@H]3O[C@H](CO)[C@@H](O)[C@H]3O)c2n1	–	–	>50	–
CCCSc1nc(NCc2ccccc2)c2ncn([C@@H]3O[C@H](CO)[C@@H](O)[C@H]3O)c2n1	–	–	>50	–
CSc1nc(NCc2ccc(C)cc2)c2ncn([C@@H]3O[C@H](CO)[C@@H](O)[C@H]3O)c2n1	77	< 50	–	–
CCCCSc1nc(NCCc2ccc(OC)cc2)c2ncn([C@@H]3O[C@H](CO)[C@@H](O)[C@H]3O)c2n1	–	–	>50	IC50 [3]: 93 µM
CCSc1nc(NCc2ccc(OC)cc2)c2ncn([C@@H]3O[C@H](CO)[C@@H](O)[C@H]3O)c2n1	74	< 50	–	–
CCCSc1nc(NCCc2ccccc2)c2ncn([C@@H]3O[C@H](CO)[C@@H](O)[C@H]3O)c2n1	–	–	>50	IC50 [3]: 52 µM; inhibition (INH) [4]: >50%; IC50 [4]: 44 µM
CCSc1nc(NC(C)c2ccccc2)c2ncn([C@@H]3O[C@H](CO)[C@@H](O)[C@H]3O)c2n1 (some centres not stated)	–	–	>50	–
CCCCCCNc1nc(SCCCC)nc2c1ncn2[C@@H]1O[C@H](CO)[C@@H](O)[C@H]1O	66	< 50	–	–
COc1ccc(CNc2nc(SC)nc3c2ncn3[C@@H]2O[C@H](CO)[C@@H](O)[C@H]2O)cc1	69	< 50	–	–
